Test results taken from ChEMBL document CHEMBL2321726, “Identification of selective inhibitors for human neuraminidase isoenzymes using C4,C7-modified 2-deoxy-2,3-didehydro-N-acetylneuraminic acid (DANA) analogues” (J Med Chem, 2013).
pIC50, pKi: −log10 of the molar value.

Assays:
[1] = target: T1, Sialidase-4 (Homo sapiens, UniProt Q8WWR8); assay: Inhibition of human neuraminidase 4 using 4MU-NANA as substrate after 30 mins by fluorescence assay
T1 sequence (Q8WWR8 whole entry): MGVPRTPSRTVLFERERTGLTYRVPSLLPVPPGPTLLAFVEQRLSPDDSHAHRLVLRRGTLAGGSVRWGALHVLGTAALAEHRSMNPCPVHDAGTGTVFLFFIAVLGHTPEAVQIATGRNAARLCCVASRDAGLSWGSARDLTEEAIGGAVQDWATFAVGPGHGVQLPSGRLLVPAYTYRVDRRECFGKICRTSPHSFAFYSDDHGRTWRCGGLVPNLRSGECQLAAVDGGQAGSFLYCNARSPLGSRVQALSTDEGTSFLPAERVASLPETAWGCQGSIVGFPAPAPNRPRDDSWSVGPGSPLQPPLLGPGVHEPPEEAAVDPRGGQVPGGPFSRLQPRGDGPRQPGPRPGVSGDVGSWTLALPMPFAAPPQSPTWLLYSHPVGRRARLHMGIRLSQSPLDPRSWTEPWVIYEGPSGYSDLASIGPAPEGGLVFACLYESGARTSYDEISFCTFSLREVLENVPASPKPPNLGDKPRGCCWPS
Summary of the method: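 GST-fusion enzyme, assayed in 0.1 M sodium acetate pH 4.5. Inhibitor diluted 3-fold serially from 1 mM final, incubated 15 min at 37 °C with enzyme, then 4MU-NANA (50 μM final) 30 min at 37 °C. Four replicates; IC50 from nonlinear regression.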

[2] = target: Sialidase-1 (Homo sapiens, UniProt Q99519); assay: Inhibition of human neuraminidase 1 using 4MU-NANA as substrate after 30 mins by fluorescence assay
Summary of the method: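 NEU1 purified per earlier protocol as complex with β-galactosidase and cathepsin A. 0.1 M sodium acetate, pH 4.5. Inhibitor in 3-fold serial dilutions from 1 mM final, preincubated with enzyme 15 min at 37 °C. 4MU-NANA (50 μM final) added, 30 min at 37 °C. Four replicates; IC50 by nonlinear regression.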

[3] = target: T2, Sialidase-3 (Homo sapiens, UniProt Q9UQ49); assay: Inhibition of human neuraminidase 3 expressed in Escherichia coli using 4MU-NANA as substrate after 30 mins by fluorescence assay
T2 sequence (Q9UQ49 whole entry): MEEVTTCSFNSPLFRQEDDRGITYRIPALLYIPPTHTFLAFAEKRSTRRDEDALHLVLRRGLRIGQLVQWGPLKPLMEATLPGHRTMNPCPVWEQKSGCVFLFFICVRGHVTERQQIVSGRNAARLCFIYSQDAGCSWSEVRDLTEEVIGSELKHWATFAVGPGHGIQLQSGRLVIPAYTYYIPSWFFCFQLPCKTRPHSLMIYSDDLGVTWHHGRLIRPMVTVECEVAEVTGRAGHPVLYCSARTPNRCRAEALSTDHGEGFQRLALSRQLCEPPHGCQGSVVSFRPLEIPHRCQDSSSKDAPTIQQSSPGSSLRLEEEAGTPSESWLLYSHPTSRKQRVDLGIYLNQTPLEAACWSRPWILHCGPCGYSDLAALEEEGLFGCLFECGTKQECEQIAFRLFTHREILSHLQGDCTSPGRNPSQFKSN
Summary of the method: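 Enzyme made in E. coli as N-terminal MBP fusion. 0.1 M sodium acetate pH 4.5. 3-fold serial inhibitor dilutions from 1 mM final, 15 min preincubation with enzyme at 37 °C, then 4MU-NANA 50 μM final for 30 min at 37 °C. Glycinate pH 10.7 stop, fluorescence 365/445 nm. Quadruplicate points; IC50 by nonlinear regression.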

[4] = target: Neuraminidase (Vibrio cholerae, UniProt Q5IB64); assay: Inhibition of Vibrio cholerae neuraminidase
[5] = target: T2, Sialidase-3; assay: Inhibition of human neuraminidase 3 expressed in Escherichia coli using 4MU-NANA as substrate measured for every 30 seconds for 60 mins by fluorescence assay
Summary of the method: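 Product formation at 37 °C read every 30 s for 60 min (ex 365/em 445 nm). Initial linear rates; Lineweaver–Burk slopes plotted against inhibitor concentration and fitted for Ki.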

SMILES | pIC50 [1] | pIC50 [2] | pIC50 [3] | pIC50 [4] | pKi [5]
CC(=O)N[C@H]1[C@H](CNc2ccccc2)OC(C(=O)O)=C[C@@H]1N | < 3.00 | < 3.00 | 3.27 | < 3.00 | –
CC(=O)N[C@H]1[C@H](CNc2ccccc2)OC(C(=O)O)=C[C@@H]1O | < 3.00 | < 3.00 | 3.43 | < 3.00 | –
CC(=O)N[C@H]1[C@H](CNCc2ccccc2)OC(C(=O)O)=C[C@@H]1O | < 3.00 | < 3.00 | < 3.00 | 3.33 | –
CC(=O)N[C@H]1[C@H](CNNCc2ccc(-c3ccccc3)cc2)OC(C(=O)O)=C[C@@H]1O | 3.70 | < 3.00 | 4.15 | < 3.00 | –
CC(=O)N[C@H]1[C@H]([C@H](O)[C@H](O)CO)OC(C(=O)O)=C[C@@H]1N=[N+]=[N-] | 3.00 | 3.44 | 4.27 | 3.27 | –
CC(=O)N[C@@H]1[C@@H](N=[N+]=[N-])C=C(C(=O)O)O[C@H]1CNc1ccccc1 | 3.52 | < 3.00 | 3.36 | < 3.00 | –
CC(=O)N[C@@H]1[C@@H](N=[N+]=[N-])C=C(C(=O)O)O[C@H]1CNc1ccc(-c2ccccc2)cc1 | 3.68 | < 3.00 | 4.30 | < 3.00 | –
CC(=O)N[C@@H]1[C@@H](N=[N+]=[N-])C=C(C(=O)O)O[C@H]1CNOCc1ccccc1 | < 3.00 | < 3.00 | 4.62 | 3.26 | 5.10
CC(=O)N[C@@H]1[C@@H](N=[N+]=[N-])C=C(C(=O)O)O[C@H]1CN(Cc1ccccc1)OCc1ccccc1 | 3.46 | < 3.00 | 4.62 | < 3.00 | –
CC(=O)N[C@@H]1[C@@H](N=[N+]=[N-])C=C(C(=O)O)O[C@H]1CNNc1ccccc1 | < 3.00 | < 3.00 | 4.70 | < 3.00 | 4.96
CC(=O)N[C@H]1[C@H]([C@H](O)[C@H](O)CO)OC(C(=O)O)=C[C@@H]1N | 3.14 | < 3.00 | 3.74 | < 3.00 | –
CC(=O)N[C@H]1[C@H]([C@H](O)[C@H](O)CO)OC(C(=O)O)=C[C@@H]1O [NEU5AC2EN] | – | – | 5.20 | 3.77 | 5.66
